According to PMC5055850 (Bioorganic & medicinal chemistry, 2016):
Like-named read-outs stand apart in the source and are kept apart here.

Tests used:
Assay type in all cases: cell-based
[1] = tested on: human polymorphonuclear neutrophils (hPMN); experiment: Ca2+ flux assay in human neutrophils; conditions: for hPMN Efficacy: % of the response induced by 5 nM fMLF; for EC50: Homo sapiens, Polymorphonuclear neutrophil, read-out: hPMN EC50
How it was run: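 Neutrophils from healthy donors' blood, purified by dextran sedimentation, Histopaque 1077 gradient and hypotonic red-cell lysis (>95% pure, >98% viable). Cells in HBSS− with 10 mM HEPES were loaded with Fluo-4 AM (1.25 µg/mL final) for 30 min at 37 °C, then plated at 2 × 10^5 cells/well. Fluorescence (485/538 nm) read every 5 s for 240 s at room temperature. Peak change normalized to 5 nM fMLF. EC50 from 5–6-point nonlinear regression, three experiments.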

FPR1 = target: T1, FPR1 (Homo sapiens, UniProt P21462); experiment: Ca2+ flux assay in FPR1-HL60 cells; conditions: for FPR1-HL60 Efficacy: % of the response induced by 5 nM fMLF; for Emax: read-out: FPR1-HL60 Efficacy
T1 sequence (P21462 1-350): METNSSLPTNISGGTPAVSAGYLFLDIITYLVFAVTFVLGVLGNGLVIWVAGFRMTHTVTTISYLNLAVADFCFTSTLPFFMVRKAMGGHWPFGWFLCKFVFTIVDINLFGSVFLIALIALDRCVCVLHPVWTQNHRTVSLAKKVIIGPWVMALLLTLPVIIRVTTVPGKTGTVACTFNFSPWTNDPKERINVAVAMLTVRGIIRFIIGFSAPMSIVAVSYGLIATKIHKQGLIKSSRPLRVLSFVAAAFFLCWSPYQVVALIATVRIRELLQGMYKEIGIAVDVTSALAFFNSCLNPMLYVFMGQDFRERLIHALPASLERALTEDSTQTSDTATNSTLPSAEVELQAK
How it was run: (§1)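 FPR1-, FPR2- or FPR3-transfected HL-60 cells grown in RPMI 1640 with 10% heat-inactivated FCS, 10 mM HEPES and G418 (1 mg/mL). Cells loaded with Fluo-4 AM (1.25 µg/mL final) for 30 min at 37 °C in the dark, then 2 × 10^5 cells/well. Fluorescence (ex 485/em 538 nm) read every 5 s for 240 s at room temperature. Peak rise over baseline normalized to 5 nM fMLF (FPR1) or 5 nM WKYMVm (FPR2, FPR3). EC50 from 5–6-point nonlinear fits, three independent experiments.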

FPR2 = target: T2, FPR2 (Homo sapiens, UniProt P25090); experiment: Ca2+ flux assay in FPR2-HL60 cells; conditions: for FPR2-HL60 Efficacy: % of the response induced by 5 nM WKYMVm; for Emax: read-out: FPR2-HL60 Efficacy
T2 sequence (P25090 1-351): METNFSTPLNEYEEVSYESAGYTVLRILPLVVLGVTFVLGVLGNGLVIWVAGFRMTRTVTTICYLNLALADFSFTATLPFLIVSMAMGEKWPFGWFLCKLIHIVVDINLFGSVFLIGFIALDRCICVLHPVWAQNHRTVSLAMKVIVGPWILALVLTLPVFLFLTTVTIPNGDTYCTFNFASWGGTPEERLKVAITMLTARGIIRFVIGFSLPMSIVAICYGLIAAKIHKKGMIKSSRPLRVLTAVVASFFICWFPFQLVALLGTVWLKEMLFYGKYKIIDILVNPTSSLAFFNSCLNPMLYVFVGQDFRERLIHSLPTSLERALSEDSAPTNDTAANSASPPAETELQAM
How it was run: as §1

[2] = read-out: FPR1-HL60 EC50, Ca2+ flux, HL-60 cells transfected with FPR1
[3] = read-out: FPR2-HL60 EC50, Ca2+ flux, HL-60 cells transfected with FPR2
[4] = FPR2-HL60 EC50, Ca2+ flux, HL-60 cells transfected with FPR2

SMILES: CCCCCc1c(C)nn(CC(=O)Nc2ccc(Br)cc2)c(=O)c1Nc1cccc(OC)c1 [Compound 13d, N-(4-Bromophenyl)-2-[5-(3-methoxyphenylamino)-3-methyl-6-oxo-4-pentyldazin-1(6H)-yl]acetamide]
- hPMN Efficacy [1]: 55%
- FPR1-HL60 Efficacy (FPR1): 95%
- EC50 (FPR1; [2]): 1.4 ± 0.34 µM
- FPR2-HL60 Efficacy (FPR2): 115%
- EC50 (FPR2; [3]): 0.19 ± 0.018 µM

SMILES: CCOC(=O)c1c(C)nn(CC(=O)Nc2ccc(Br)cc2)c(=O)c1Nc1cccc(OC)c1 [Compound 19b, Ethyl 1-[(4-bromophenylcarbamoyl)methyl]-5-(3-methoxyphenylamino)-1,6-dihydro-3-methyl-6-oxopyridazine-4-carboxylate]
- EC50 [1]: 6.1 ± 1.7 µM
- EC50 (FPR1): 2.5 ± 0.7 µM
- Emax (FPR1): 90%
- EC50 (FPR2; [4]): 1.9 ± 0.03 µM
- Emax (FPR2): 110%

SMILES: CCCc1c(C)nn(CC(=O)Nc2ccc(Br)cc2)c(=O)c1Nc1cccc(OC)c1 [Compound 13b, N-(4-Bromophenyl)-2-[5-(3-methoxyphenylamino)-3-methyl-6-oxo-4-propylpyridazin-1(6H)-yl]acetamide]
- FPR2-HL60 EC50 (FPR2; Ca2+ flux, HL-60 cells transfected with FPR2): completely devoid of activity

SMILES: Cc1nn(CC(=O)Nc2ccc(Br)cc2)c(=O)c(N)c1-c1cc[nH]n1 [Compound 25, 2-[5-Amino-3-methyl-6-oxo-4-(1H-pyrazol-3-yl)-6H-pyridazin-1-yl]-N-(4-bromo--phenyl)acetamide]
- hPMN Efficacy [1]: 140%
- FPR1-HL60 Efficacy (FPR1): 135%
- EC50 (FPR1; [2]): 8.4 ± 1.5 µM
- FPR2-HL60 Efficacy (FPR2): 60%
- EC50 (FPR2; [3]): 13.5 ± 1.8 µM

SMILES: COc1cccc(Nc2c(C(=O)C3CCCCC3)c(C)nn(CC(=O)Nc3ccc(Br)cc3)c2=O)c1 [Compound 8f, N-(4-Bromophenyl)-2-[4-cyclohexanecarbonyl-5-(3-methoxyphenylamino)-3-methyl-6-oxopyridazin-1(6)-yl]acetamide]
- hPMN Efficacy [1]: 120%
- FPR1-HL60 Efficacy (FPR1): 110%
- EC50 (FPR1; [2]): 10 ± 3.2 µM
- FPR2-HL60 Efficacy (FPR2): 115%
- EC50 (FPR2; [3]): 8.7 ± 0.47 µM

SMILES: CCCC(=O)c1c(C)nn(CC(=O)Nc2ccc(Br)cc2)c(=O)c1Nc1cccc(OC)c1 [Compound 8c, N-(4-Bromophenyl)-2-[4-butyryl-5-(3-methoxyphenylamino)-3-methyl-6-oxopyridazin-1(6H)-yl]acetamide]
- EC50 [1]: 24 ± 4.2 µM
- EC50 (FPR1): 11.8 ± 3.5 µM
- Emax (FPR1): 70%
- EC50 (FPR2; [4]): 8.1 ± 2.1 µM
- Emax (FPR2): 90%

SMILES: CCCCc1c(C)nn(CC(=O)Nc2ccc(Br)cc2)c(=O)c1Nc1cccc(OC)c1 [Compound 13c, N-(4-Bromophenyl)-2-[4-butyl-5-(3-methoxyphenylamino)-3-methyl-6-oxopyridazin-1(6H)-yl]acetamide]
- EC50 [1]: 1.4 ± 0.8 µM
- EC50 (FPR1): 3.6 ± 1.1 µM
- Emax (FPR1): 65%
- EC50 (FPR2; [4]): 4.5 ± 1.3 µM
- Emax (FPR2): 30%

SMILES: COc1cccc(Nc2cc(C)cn(CC(=O)Nc3ccc(Br)cc3)c2=O)c1 [Compound 29b, N-(4-Bromophenyl)-2-[3-(3-methoxyphenylamino)-5-methyl-2-oxopyridin-1(2H)-yl]acetamide]
- EC50 [1]: 4.31 ± 0.4 µM
- EC50 (FPR1): 2.5 ± 0.7 µM
- Emax (FPR1): 110%
- EC50 (FPR2; [4]): 8.1 ± 1.7 µM
- Emax (FPR2): 75%

SMILES: COC(=O)c1c(C)nn(CC(=O)Nc2ccc(Br)cc2)c(=O)c1Nc1cccc(OC)c1 [Compound 19a, Methyl 1-[(4-bromophenylcarbamoyl)methyl]-5-(3-methoxyphenylamino)-1,6-dihydro-3-methyl-6-oxopyridazine-4-carboxylate]
- EC50 [1]: 22.1 ± 5.3 µM
- EC50 (FPR1): 4.4 ± 0.6 µM
- Emax (FPR1): 25%
- EC50 (FPR2; [4]): 2.3 ± 0.49 µM
- Emax (FPR2): 60%

SMILES: COc1cccc(Nc2cc(C)nn(CC(=O)Nc3ccc(Br)cc3)c2=O)c1 [Compound 29a, N-(4-Bromophenyl)-2-[5-(3-methoxyphenylamino)-3-methyl-6-oxopyridazin-1(6H)-yl]-acetamide]
- EC50 [1]: 0.56 ± 0.12 µM
- EC50 (FPR1): 0.24 ± 0.09 µM
- Emax (FPR1): 120%
- EC50 (FPR2; [4]): 9.6 ± 2 µM
- Emax (FPR2): 65%
